ChEMBL document CHEMBL1123096, “Alpha-adrenoreceptor reagents. 3. Synthesis of some 2-substituted 1,4-benzodioxans as selective presynaptic alpha 2-adrenoreceptor antagonists” (J Med Chem, 1985)

Tests used:
[1] = target: T1, Adrenergic receptor alpha-2 (Rattus norvegicus, UniProt P22086+P19328+P22909); experiment: Alpha-2 adrenergic receptor antagonist activity in a rat vas deferens assay. Values ranges from 9.30-9.52; type: functional, tissue-based
T1 sequence (P22086 whole entry): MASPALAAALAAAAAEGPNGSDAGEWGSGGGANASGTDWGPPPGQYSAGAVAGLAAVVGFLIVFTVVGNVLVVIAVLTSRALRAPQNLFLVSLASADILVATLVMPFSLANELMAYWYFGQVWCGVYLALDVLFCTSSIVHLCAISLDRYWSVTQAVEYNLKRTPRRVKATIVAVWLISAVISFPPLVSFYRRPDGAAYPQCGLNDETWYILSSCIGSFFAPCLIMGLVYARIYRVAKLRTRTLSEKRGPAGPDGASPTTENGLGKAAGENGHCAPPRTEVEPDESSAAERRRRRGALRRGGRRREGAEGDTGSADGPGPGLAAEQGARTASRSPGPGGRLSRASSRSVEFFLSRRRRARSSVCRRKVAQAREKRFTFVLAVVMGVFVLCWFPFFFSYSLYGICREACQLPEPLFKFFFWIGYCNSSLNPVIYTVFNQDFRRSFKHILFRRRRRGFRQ
T1 sequence (P19328 whole entry): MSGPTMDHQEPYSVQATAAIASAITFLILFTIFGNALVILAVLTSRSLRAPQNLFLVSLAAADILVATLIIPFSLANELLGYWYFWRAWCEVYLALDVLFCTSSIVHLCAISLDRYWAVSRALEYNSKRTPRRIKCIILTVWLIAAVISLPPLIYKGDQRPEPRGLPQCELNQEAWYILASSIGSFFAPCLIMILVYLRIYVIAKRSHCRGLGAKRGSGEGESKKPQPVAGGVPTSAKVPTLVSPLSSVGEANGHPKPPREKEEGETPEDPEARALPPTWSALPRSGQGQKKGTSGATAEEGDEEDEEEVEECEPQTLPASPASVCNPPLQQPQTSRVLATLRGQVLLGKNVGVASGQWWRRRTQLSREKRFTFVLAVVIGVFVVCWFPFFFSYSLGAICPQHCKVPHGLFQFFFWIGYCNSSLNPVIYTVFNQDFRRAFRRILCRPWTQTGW
T1 sequence (P22909 whole entry): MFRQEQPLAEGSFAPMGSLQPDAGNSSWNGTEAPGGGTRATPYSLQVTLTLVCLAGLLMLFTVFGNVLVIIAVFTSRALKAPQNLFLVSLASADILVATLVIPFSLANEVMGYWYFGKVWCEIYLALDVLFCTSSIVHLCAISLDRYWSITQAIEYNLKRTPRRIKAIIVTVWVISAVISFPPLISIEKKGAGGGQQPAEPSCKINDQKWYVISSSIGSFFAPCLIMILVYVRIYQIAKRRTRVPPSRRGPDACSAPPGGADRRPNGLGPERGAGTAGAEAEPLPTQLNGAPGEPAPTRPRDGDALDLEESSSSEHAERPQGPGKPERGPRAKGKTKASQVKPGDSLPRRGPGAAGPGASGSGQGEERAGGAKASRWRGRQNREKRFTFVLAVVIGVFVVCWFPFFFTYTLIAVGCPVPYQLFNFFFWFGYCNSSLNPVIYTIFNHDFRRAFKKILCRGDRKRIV
Summary of the method: (§1)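 pA2 at presynaptic α2-adrenoreceptors in field-stimulated rat vas deferens. Tissue was held in Krebs solution (NaCl 118 mM, KCl 4.7 mM, CaCl2 2.5 mM, KH2PO4 1.2 mM, MgSO4 0.6 mM, NaHCO3 25 mM, dextrose 11.1 mM) gassed with 95% O2/5% CO2 at 30 °C. Stimulation was 3-ms pulses, 40 V, 0.1 Hz, with contractions recorded isometrically. Twitches were inhibited by clonidine (110 nM).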

[2] = target: T2, Adrenergic receptor alpha-2 (Rattus norvegicus) (UniProt P22086+P19328+P22909); experiment: Alpha-2 adrenergic receptor antagonist activity compared to idazoxan; type: functional
Summary of the method: (§2)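 Vas deferens from rat or mouse; the mouse tissue was in Mg-free Krebs at 30 °C under 0.5 g tension, stimulated at 0.1 Hz, 3 ms, 100–140 V, giving a twitch of about 100 mg. […] Standard curves were run before and after the test curve.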

[3] = target: T2, Adrenergic receptor alpha-2 (Rattus norvegicus); experiment: Presynaptic antagonist activity towards alpha-2 adrenergic receptor.; type: functional; summary of the method: as §2
[4] = target: T3, Adrenergic receptor alpha-1 (Rattus norvegicus, UniProt P15823+P23944+P43140); experiment: Alpha-1 antagonist activity in a rat anococcygeus. Values ranges from 6.6-7.23; type: functional
T3 sequence (P15823 whole entry): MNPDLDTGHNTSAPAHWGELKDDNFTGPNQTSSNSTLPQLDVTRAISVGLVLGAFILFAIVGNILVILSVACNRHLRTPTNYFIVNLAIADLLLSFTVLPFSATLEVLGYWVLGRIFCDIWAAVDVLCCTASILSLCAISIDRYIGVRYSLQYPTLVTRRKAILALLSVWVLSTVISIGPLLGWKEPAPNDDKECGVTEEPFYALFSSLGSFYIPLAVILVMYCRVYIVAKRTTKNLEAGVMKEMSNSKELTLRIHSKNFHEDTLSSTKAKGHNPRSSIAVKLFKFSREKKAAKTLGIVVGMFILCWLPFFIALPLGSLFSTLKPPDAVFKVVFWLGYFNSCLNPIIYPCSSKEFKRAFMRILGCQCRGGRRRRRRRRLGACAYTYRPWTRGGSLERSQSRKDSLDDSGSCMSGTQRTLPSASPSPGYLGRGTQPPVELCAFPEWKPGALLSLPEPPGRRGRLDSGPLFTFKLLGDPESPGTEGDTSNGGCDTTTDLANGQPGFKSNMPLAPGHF
T3 sequence (P23944 whole entry): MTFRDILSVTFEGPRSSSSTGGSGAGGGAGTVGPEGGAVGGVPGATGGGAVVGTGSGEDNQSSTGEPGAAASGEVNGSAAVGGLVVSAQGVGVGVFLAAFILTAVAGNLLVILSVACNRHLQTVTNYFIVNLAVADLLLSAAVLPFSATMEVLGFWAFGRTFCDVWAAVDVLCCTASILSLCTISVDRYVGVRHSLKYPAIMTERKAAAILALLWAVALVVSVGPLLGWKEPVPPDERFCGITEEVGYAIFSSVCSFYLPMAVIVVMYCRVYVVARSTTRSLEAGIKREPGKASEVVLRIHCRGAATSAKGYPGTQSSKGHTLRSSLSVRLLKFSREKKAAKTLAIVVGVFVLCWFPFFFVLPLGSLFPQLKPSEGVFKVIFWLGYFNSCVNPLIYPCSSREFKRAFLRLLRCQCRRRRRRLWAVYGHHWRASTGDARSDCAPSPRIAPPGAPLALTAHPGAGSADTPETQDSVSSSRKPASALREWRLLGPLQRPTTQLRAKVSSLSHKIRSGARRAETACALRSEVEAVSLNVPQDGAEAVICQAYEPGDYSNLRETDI
T3 sequence (P43140 whole entry): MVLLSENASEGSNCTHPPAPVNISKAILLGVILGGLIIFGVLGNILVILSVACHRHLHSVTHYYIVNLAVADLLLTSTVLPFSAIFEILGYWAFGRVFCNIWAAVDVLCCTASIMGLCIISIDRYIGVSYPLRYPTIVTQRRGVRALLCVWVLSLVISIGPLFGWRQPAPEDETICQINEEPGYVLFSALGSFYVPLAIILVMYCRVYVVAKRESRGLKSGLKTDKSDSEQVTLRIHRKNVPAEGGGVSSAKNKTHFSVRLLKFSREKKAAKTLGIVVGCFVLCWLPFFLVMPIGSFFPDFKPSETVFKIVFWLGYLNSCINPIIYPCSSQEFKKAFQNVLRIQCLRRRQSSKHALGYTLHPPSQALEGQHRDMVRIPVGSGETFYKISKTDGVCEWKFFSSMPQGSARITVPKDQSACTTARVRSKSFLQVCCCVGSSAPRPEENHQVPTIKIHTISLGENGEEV

[5] = target: T4, Adrenergic receptor alpha-1 (Rattus norvegicus) (UniProt P15823+P23944+P43140); experiment: post-synaptic antagonist activity towards alpha-1 adrenergic receptor was determined. Concentration giving a dose response to phenylephrine (idazoxan=1) was reported.; type: functional
Summary of the method: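 Rat anococcygeus, postsynaptic α1 antagonism. At least five phenylephrine concentration–response curves were run alone, then at least four with the antagonist present.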

[6] = target: T4, Adrenergic receptor alpha-1 (Rattus norvegicus); experiment: Alpha-1 adrenergic receptor binding activity relative to idazoxan.; type: protein assay
[7] = target: Adrenergic receptor alpha (Rattus norvegicus) (UniProt P15823+P23944+P43140+P22086+P19328+P22909); experiment: Selectivity as ratio […] against alpha-2 receptor to that of alpha-1 receptor.; type: protein assay
[8] = target: T3, Adrenergic receptor alpha-1; experiment: Alpha-1 adrenergic receptor antagonist activity in a rat anococcygeus. Values ranges from 6.35-6.88; type: functional
[9] = target: T1, Adrenergic receptor alpha-2; experiment: Alpha-2 adrenergic receptor antagonist activity in a rat vas deferens assay. Values ranges from 8.74-9.17; type: functional; summary of the method: as §1
[10] = target: T1, Adrenergic receptor alpha-2; experiment: Alpha-2 adrenergic receptor antagonist activity in a rat vas deferens assay. Values ranges from 7.77-8.21; type: functional, tissue-based
[11] = target: T4, Adrenergic receptor alpha-1 (Rattus norvegicus); experiment: Alpha-1 adrenergic receptor antagonist activity relative to idazoxan.; type: functional
Summary of the method: (§3)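 The agonist was phenylephrine, tested on isolated rat anococcygeus under 0.5 g initial tension. At least five phenylephrine dose-response curves were run alone, then at least four in the presence of the analogue.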

[12] = target: T3, Adrenergic receptor alpha-1; experiment: Alpha-1 adrenergic receptor activity in a rat anococcygeus. Values ranges from 5.49-6.90
[13] = target: T3, Adrenergic receptor alpha-1; experiment: Alpha-1 adrenergic receptor antagonist activity in a rat anococcygeus. Values ranges from 6.29-6.54; type: functional
[14] = target: T1, Adrenergic receptor alpha-2; experiment: Alpha-2 adrenergic receptor antagonist activity in a rat vas deferens assay. Values ranges from 8.37-9.10; type: functional; summary of the method: as §1
[15] = target: T1, Adrenergic receptor alpha-2; experiment: Alpha-2 adrenergic receptor antagonist activity in a rat vas deferens assay. Values ranges from […]; type: functional, tissue-based; summary of the method: as §1
[16] = target: T3, Adrenergic receptor alpha-1; experiment: Alpha-1 adrenergic receptor antagonist activity in a rat anococcygeus. Values ranges from 5.84-6.31; type: functional
[17] = target: T1, Adrenergic receptor alpha-2; experiment: Alpha-2 adrenergic receptor activity in a rat vas deferens assay. Values ranges from 8.25-9.35; type: tissue-based; summary of the method: as §1
[18] = target: T3, Adrenergic receptor alpha-1; experiment: Alpha-1 adrenergic receptor activity in a rat anococcygeus. Values ranges from 6.17-6.38
[19] = target: T1, Adrenergic receptor alpha-2; experiment: Alpha-2 adrenergic receptor antagonist activity in a rat vas deferens assay. Values ranges from 7.80-8.14; type: functional, tissue-based
[20] = target: T3, Adrenergic receptor alpha-1; experiment: Alpha-1 adrenergic receptor antagonist activity in a rat anococcygeus. Values ranges from 5.19-5.44; type: functional
[21] = target: T4, Adrenergic receptor alpha-1 (Rattus norvegicus); experiment: post-synaptic antagonist activity towards adrenergic receptor was determined. Concentration giving a dose response to phenylephrine (idazoxan=1) was reported.; type: functional; summary of the method: as §3
[22] = target: T1, Adrenergic receptor alpha-2; experiment: Alpha-2 adrenergic receptor activity in a rat vas deferens assay. Values ranges from 8.85-9.01; type: tissue-based; summary of the method: as §1
[23] = target: T3, Adrenergic receptor alpha-1; experiment: Alpha-1 adrenergic receptor antagonist activity in a rat anococcygeus. Values ranges from 6.53-7.08; type: functional
[24] = target: T1, Adrenergic receptor alpha-2; experiment: Alpha-2 adrenergic receptor antagonist activity in a rat vas deferens assay. Values ranges from 8.31-8.44; type: functional; summary of the method: as §1
[25] = target: T3, Adrenergic receptor alpha-1; experiment: Alpha-1 adrenergic receptor antagonist activity in a rat anococcygeus. Values ranges from 6.63-6.78; type: functional

COC1(C2=NCCN2)COc2ccccc2O1 (stereo not drawn)
pA2 [1]: 9.41 | Relative potency [2]: 8.1 | potency relative to idazoxan [3]: 11 | pA2 [4]: 6.91 | Postsynaptic antagonist [5]: 4 | Relative potency [6]: 4 | Ratio [7]: 2.8

CCCC1(C2=NCCN2)COc2ccccc2O1 (stereo not drawn)
Relative potency [2]: 2.6 | potency relative to idazoxan [3]: 4.8 | Postsynaptic antagonist [5]: 3.2 | Relative potency [6]: 1.7 | Ratio [7]: 1.5 | pA2 [8]: 6.56 | pA2 [9]: 8.92

C1=C(C2(C3=NCCN3)COc3ccccc3O2)CC1.Cl (stereo not drawn)
Relative potency [2]: 0.3 | pA2 [10]: 8.21 | potency relative to idazoxan [3]: 0.3 | Postsynaptic antagonist [5]: 0.13 | Relative potency [11]: 0.3 | pA2 [12]: 6.9 | Ratio [7]: 2.3

c1ccc(COC2(C3=NCCN3)COc3ccccc3O2)cc1 (stereo not drawn)
Relative potency [2]: 1.5 | potency relative to idazoxan [3]: 2 | Postsynaptic antagonist [5]: 3 | Relative potency [6]: 1.2 | pA2 [13]: 6.39 | Ratio [7]: 0.7 | pA2 [14]: 8.68

CC(C)OC1(C2=NCCN2)COc2ccccc2O1 (stereo not drawn)
pA2 [15]: 8.67 | Relative potency [2]: 1.5 | potency relative to idazoxan [3]: 1 | Postsynaptic antagonist [5]: 0.6 | Relative potency [6]: 0.5 | pA2 [16]: 6.01 | Ratio [7]: 1.6

CCCOC1(C2=NCCN2)COc2ccccc2O1 (stereo not drawn)
Relative potency [2]: 1.4 | pA2 [17]: 8.64 | potency relative to idazoxan [3]: 1.5 | Postsynaptic antagonist [5]: 1 | Relative potency [6]: 0.9 | pA2 [18]: 6.26 | Ratio [7]: 1.5

CC1(C2=NCCN2)COc2ccccc2O1.Cl (stereo not drawn)
Relative potency [2]: 0.3 | pA2 [19]: 8.14 | potency relative to idazoxan [3]: 0.67 | Relative potency [6]: 0.1 | pA2 [20]: 5.44 | Postsynaptic antagonist [21]: 0.28 | Ratio [7]: 2.4

CCOC1(C2=NCCN2)COc2ccccc2O1.Cl (stereo not drawn)
Relative potency [2]: 2.6 | pA2 [22]: 8.92 | potency relative to idazoxan [3]: 5.9 | Postsynaptic antagonist [5]: 7 | Relative potency [6]: 2.6 | pA2 [23]: 6.74 | Ratio [7]: 0.8

CCCCOC1(C2=NCCN2)COc2ccccc2O1 (stereo not drawn)
pA2 [24]: 8.37 | Relative potency [2]: 0.7 | potency relative to idazoxan [3]: 1.6 | Postsynaptic antagonist [5]: 2.2 | Relative potency [6]: 2.4 | pA2 [25]: 6.7 | Ratio [7]: 0.7
